Assay type in all cases: functional
Assay [1] concerns A549. Nature of the assay: Ratio of GI50 for human A549 cells to GI50 for human SF295 cells after 48 hrs by sulforhodamine B assay. A general note: Sulforhodamine B stains cellular protein and so reports cell mass.
In a further assay the test system is HT-29. Nature of the assay: Cytotoxicity against human HT-29 cells assessed as cell growth at 10 uM after 48 hrs by sulforhodamine B assay relative to control. Conditions: HT-29, 48 h, read-out: Activity. Summed up:
(§1)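 Compounds went through the NCI 60 cell-line screen, whose current protocol tests first at a single dose.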

In a further assay the test system is OVCAR-8. The assay can be described thus: Cytotoxicity against human OVCAR8 cells assessed as cell growth at 10 uM after 48 hrs by sulforhodamine B assay relative to control. The conditions noted are these: OVCAR-8, 48 h, read-out: Activity. An outline of the steps:
as §1

The next assay concerns NCI-H23. The assay can be described thus: Cytotoxicity against human NCI-H23 cells assessed as cell growth at 10 uM after 48 hrs by sulforhodamine B assay relative to control. The conditions noted are these: NCI-H23, 48 h, read-out: Activity. Summed up: as §1
Another assay deals with MOLT-4. Nature of the assay: Cytotoxicity against human MOLT4 cells assessed as cell growth at 10 uM after 48 hrs by sulforhodamine B assay relative to control. Conditions: MOLT-4, 48 h, read-out: Activity. An outline of the steps:
as §1

The test system of a further assay is T47D. The assay can be described thus: Cytotoxicity against human T47D cells assessed as cell growth at 10 uM after 48 hrs by sulforhodamine B assay relative to control. The conditions noted are these: read-out: Activity.
A further assay has as its system HL-60(TB). Nature of the assay: Cytotoxicity against human HL-60(TB) cells assessed as cell growth at 10 uM after 48 hrs by sulforhodamine B assay relative to control. Conditions: HL-60, 48 h, read-out: Activity. Summed up:
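Tested in the NCI 60 cell-line screen, where the current protocol starts with testing at a single dose.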

Another assay deals with MDA-MB-231. The assay can be described thus: Cytotoxicity against human MDA-MB-231/ATCC cells assessed as cell growth at 10 uM after 48 hrs by sulforhodamine B assay relative to control. Conditions: MDA-MB-231, 48 h, read-out: Activity. Summed up: as §1
The subject of a further assay is NCI-H522. Nature of the assay: Cytotoxicity against human NCI-H522 cells assessed as cell growth at 10 uM after 48 hrs by sulforhodamine B assay relative to control. The conditions noted are these: NCI-H522, 48 h, read-out: Activity. Summed up: as §1
In the next assay the test system is SNB-19. The assay can be described thus: Cytotoxicity against human SNB19 cells assessed as cell growth at 10 uM after 48 hrs by sulforhodamine B assay relative to control. The conditions noted are these: SNB-19, 48 h, read-out: Activity. Summed up: as §1
The test system of the next assay is EKVX. Nature of the assay: Cytotoxicity against human EKVX cells assessed as cell growth at 10 uM after 48 hrs by sulforhodamine B assay relative to control. The conditions noted are these: read-out: Activity. An outline of the steps:
as §1

A further assay deals with MDA-MB-468. Nature of the assay: Cytotoxicity against human MDA-MB-468 cells assessed as cell growth at 10 uM after 48 hrs by sulforhodamine B assay relative to control. The conditions noted are these: MDA-MB-468, 48 h, read-out: Activity. Summed up: as §1
A further assay deals with SF-295. Nature of the assay: Cytotoxicity against human SF295 cells assessed as cell growth at 10 uM after 48 hrs by sulforhodamine B assay relative to control. The conditions noted are these: SF-295, 48 h, read-out: Activity. An outline of the steps: as §1
A further assay deals with OVCAR-3. The assay can be described thus: Cytotoxicity against human OVCAR3 cells assessed as cell growth at 10 uM after 48 hrs by sulforhodamine B assay relative to control. Conditions: OVCAR-3, 48 h, read-out: Activity. An outline of the steps:
as §1

Another assay has as its system SF-268. The assay can be described thus: Cytotoxicity against human SF268 cells assessed as cell growth at 10 uM after 48 hrs by sulforhodamine B assay relative to control. Conditions: SF-268, 48 h, read-out: Activity. An outline of the steps:
as §1

Another assay deals with CAKI-1. Nature of the assay: Cytotoxicity against human Caki1 cells assessed as cell growth at 10 uM after 48 hrs by sulforhodamine B assay relative to control. Conditions: CAKI-1, 48 h, read-out: Activity. Summed up:
as §1

The subject of a further assay is NCI-H226. Nature of the assay: Cytotoxicity against human NCI-H226 cells assessed as cell growth at 10 uM after 48 hrs by sulforhodamine B assay relative to control. Conditions: NCI-H226, 48 h, read-out: Activity. An outline of the steps: as §1
A further assay relates to BT-549. The assay can be described thus: Cytotoxicity against human BT549 cells assessed as cell growth at 10 uM after 48 hrs by sulforhodamine B assay relative to control. Conditions: BT-549, 48 h, read-out: Activity. An outline of the steps: as §1
In another assay the test system is HCC 2998. The assay can be described thus: Cytotoxicity against human HCC2998 cells assessed as cell growth at 10 uM after 48 hrs by sulforhodamine B assay relative to control. Conditions: HCC 2998, 48 h, read-out: Activity. An outline of the steps: as §1
In the next assay the test system is UACC-62. The assay can be described thus: Cytotoxicity against human UACC62 cells assessed as cell growth at 10 uM after 48 hrs by sulforhodamine B assay relative to control. Conditions: UACC-62, 48 h, read-out: Activity.
Another assay relates to SF-539. Nature of the assay: Cytotoxicity against human SF539 cells assessed as cell growth at 10 uM after 48 hrs by sulforhodamine B assay relative to control. The conditions noted are these: SF-539, 48 h, read-out: Activity. Summed up:
as §1

A further assay concerns COLO 205. Nature of the assay: Cytotoxicity against human COLO205 cells assessed as cell growth at 10 uM after 48 hrs by sulforhodamine B assay relative to control. Conditions: COLO 205, 48 h, read-out: Activity. Summed up:
as §1

For a further assay, the system named is LOX IMVI. The assay can be described thus: Cytotoxicity against human LOXIMVI cells assessed as cell growth at 10 uM after 48 hrs by sulforhodamine B assay relative to control. The conditions noted are these: read-out: Activity. An outline of the steps:
as §1

Another assay concerns NCI/ADR-RES. Nature of the assay: Cytotoxicity against human NCI/ADR-RES cells assessed as cell growth at 10 uM after 48 hrs by sulforhodamine B assay relative to control. The conditions noted are these: read-out: Activity. An outline of the steps: as §1
The nature of assay [2]: Cytotoxicity against human Hs 578T cells assessed as cell growth at 10 uM after 48 hrs by sulforhodamine B assay relative to control. Conditions: read-out: Activity. An outline of the steps: as §1
Another assay deals with PC-3. The assay can be described thus: Cytotoxicity against human PC3 cells assessed as cell growth at 10 uM after 48 hrs by sulforhodamine B assay relative to control. The conditions noted are these: PC-3, 48 h, read-out: Activity. Summed up:
as §1

In another assay the test system is HCT-15. The assay can be described thus: Cytotoxicity against human HCT15 cells assessed as cell growth at 10 uM after 48 hrs by sulforhodamine B assay relative to control. The conditions noted are these: HCT-15, 48 h, read-out: Activity. Summed up: as §1
The next assay concerns SK-MEL-5. The assay can be described thus: Cytotoxicity against human SK-MEL-5 cells assessed as cell growth at 10 uM after 48 hrs by sulforhodamine B assay relative to control. Conditions: SK-MEL-5, 48 h, read-out: Activity. An outline of the steps: as §1
In the next assay the test system is HCT-116. The assay can be described thus: Cytotoxicity against human HCT116 cells assessed as cell growth at 10 uM after 48 hrs by sulforhodamine B assay relative to control. The conditions noted are these: HCT-116, 48 h, read-out: Activity. An outline of the steps:
as §1

The subject of the next assay is CCRF-CEM. Nature of the assay: Cytotoxicity against human CCRF-CEM cells assessed as cell growth at 10 uM after 48 hrs by sulforhodamine B assay relative to control. Conditions: read-out: Activity. An outline of the steps: as §1
In another assay the test system is NCI-H460. Nature of the assay: Cytotoxicity against human NCI-H460 cells assessed as cell growth at 10 uM after 48 hrs by sulforhodamine B assay relative to control. Conditions: NCI-H460, 48 h, read-out: Activity. An outline of the steps: as §1
Assay [3] relates to A549. The assay can be described thus: Cytotoxicity against human A549/ATCC cells assessed as cell growth at 10 uM after 48 hrs by sulforhodamine B assay relative to control. Conditions: A549, 48 h, read-out: Activity. An outline of the steps:
as §1

For a further assay, the system named is M14. Nature of the assay: Cytotoxicity against human M14 cells assessed as cell growth at 10 uM after 48 hrs by sulforhodamine B assay relative to control. Conditions: M14, 48 h, read-out: Activity. An outline of the steps:
as §1

The test system of another assay is MDA-MB-435. The assay can be described thus: Cytotoxicity against human MDA-MB-435 cells assessed as cell growth at 10 uM after 48 hrs by sulforhodamine B assay relative to control. The conditions noted are these: MDA-MB-435, 48 h, read-out: Activity. Summed up: as §1

On to `COc1cc(/C=C/c2cc(O)c3c(c2)C[C@@H]2C(C)(C)[C@H](O)CC[C@@]2(C)O3)cc(O)c1C/C=C(\C)CCC=C(C)C`, for which the RatioGI50 with A549 [1] was more than 30.

As for `COCc1cc(/C=C/c2cc(O)c(C/C=C(\C)CCC=C(C)C)c(OC)c2)cc2c1O[C@]1(C)CC[C@@H](O)C(C)(C)[C@H]1C2`, the growth at 10 µM with HT-29 worked out at 47.9%; in the assay with OVCAR-8 it was 103%; in the assay on NCI-H23, 100%; with MOLT-4, 70.4%; with T47D it was 106%; in the assay on HL-60(TB), 78.2%. The growth at 10 µM in the assay on MDA-MB-231 was determined as 81.3%; with NCI-H522 it was 72.2%; with SNB-19, 96.4%; in the assay on EKVX, 118%; with MDA-MB-468, 116%; with SF-295, 133%. For the same compound, the growth at 10 µM turned out to be 94.8% with OVCAR-3; 97.1% in the assay on SF-268; 118% in the assay with CAKI-1; 120% with NCI-H226; 193% in the assay with BT-549; 99.3% in the assay with HCC 2998. Also, the growth at 10 µM in the assay on UACC-62 was found to be 90.7%; in the assay with SF-539, 89.9%; in the assay with COLO 205 it was 130%; in the assay on LOX IMVI it was 92.7%; with NCI/ADR-RES, 100%; in assay [2] it was 82.8%. In addition, the growth at 10 µM was determined as 79% with PC-3; 84.2% in the assay on HCT-15; 108% with SK-MEL-5; 68.5% with HCT-116; 81.9% in the assay on CCRF-CEM; 105% in the assay with NCI-H460. The growth at 10 µM stood at 104% in the assay with A549 [3], 117% in the assay with M14 and 120% with MDA-MB-435.

`COc1cc(/C=C/c2cc3c(c(OC)c2)O[C@]2(C)CC[C@@H](O)C(C)(C)[C@H]2C3)cc(O)c1C/C=C(\C)CCC=C(C)C`: the RatioGI50 in the assay on A549 [1] came to 13.

For `COc1cc(/C=C/c2cc(Br)c3c(c2)C[C@@H]2C(C)(C)[C@H](O)CC[C@@]2(C)O3)cc(O)c1C/C=C(\C)CCC=C(C)C`, the growth at 10 µM stood at 74.5% in the assay with HT-29; 108% with OVCAR-8; 103% in the assay on NCI-H23; 74.1% in the assay on MOLT-4; 109% with T47D; 69.7% with HL-60(TB). Moreover, the growth at 10 µM amounted to 96.6% in the assay on MDA-MB-231; 81.5% in the assay on NCI-H522; 106% in the assay with SNB-19; 107% with EKVX; 110% in the assay on MDA-MB-468; 109% with SF-295. The growth at 10 µM turned out to be 88.2% with OVCAR-3; 88.5% in the assay with SF-268; 107% in the assay with CAKI-1; 117% with NCI-H226; 108% with BT-549; 103% in the assay with HCC 2998. The growth at 10 µM in the assay on UACC-62 was determined as 104%; in the assay on SF-539, 91.2%; in the assay on COLO 205, 126%; in the assay on LOX IMVI it was 105%; in the assay with NCI/ADR-RES, 105%; in assay [2], 64.3%. In addition, the growth at 10 µM in the assay on PC-3 worked out at 87.6%; with HCT-15, 96.1%; in the assay on SK-MEL-5 it was 99.3%; in the assay with HCT-116 it was 84.5%; with CCRF-CEM it was 85.3%; with NCI-H460, 108%. For the same compound, the figures for the growth at 10 µM in the assay with A549 [3], with M14 and in the assay on MDA-MB-435 were 94.7%, 107% and 109%, respectively.
